pKi: −log10 of the molar value. Values after ≈ are worked out from the molar mass of the structure shown. Active and inactive are the calls of the source. The rule behind the calls is not given here.
Assays:
[1] = system: Rhizopus arrhizus; test: Antifungal activity against Rhizopus oryzae by agar cup diffusion method; assay type: functional, organism-based
[2] = system: Bacillus subtilis; test: Antibacterial activity against Bacillus subtilis by broth dilution method; assay type: functional
Outline: (§1)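 Compounds and reference drugs were dissolved as stocks in 50% DMSO–water, then serially diluted twofold with culture medium, with bacterial inoculum added […], and the MIC was determined. Only compounds that gave a growth-inhibition zone in a prior agar cup diffusion screen went on to this broth dilution test.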

[3] = system: Staphylococcus aureus; test: Antibacterial activity against Staphylococcus aureus by broth dilution method; assay type: functional; outline: as §1
[4] = system: Escherichia coli; test: Antibacterial activity against Escherichia coli by broth dilution method; assay type: functional; outline: as §1
[5] = system: Klebsiella pneumoniae; test: Antibacterial activity against Klebsiella pneumoniae by broth dilution method; assay type: functional; outline: as §1
[6] = system: Candida albicans; test: Antifungal activity against Candida albicans by agar cup diffusion method; assay type: functional, organism-based
[7] = system: Pseudomonas aeruginosa; test: Antibacterial activity against Pseudomonas aeruginosa by broth dilution method; assay type: functional; outline: as §1
[8] = system: Saccharomyces cerevisiae; test: Antifungal activity against Saccharomyces cerevisiae by agar cup diffusion method; assay type: functional, organism-based
[9] = system: Staphylococcus epidermidis; test: Antibacterial activity against Staphylococcus epidermidis by broth dilution method; assay type: functional; outline: as §1
[10] = system: Aspergillus niger; test: Antifungal activity against Aspergillus niger by agar cup diffusion method; assay type: functional, organism-based
[11] = Inhibition of bovine N-acetyl-beta-D-glucosaminidase; parameters: species or system Bos taurus

SMILES	Activity [1]	MIC [2] [mg/L]	MIC [3] [mg/L]	MIC [4] [mg/L]	MIC [5] [mg/L]	Activity [6]	MIC [7] [mg/L]	Activity [8]	MIC [9] [mg/L]	Activity [10]	pKi [11]
Cc1ccc(-n2c([C@H]3O[C@@H]4OC(C)(C)O[C@@H]4[C@H]4OC(C)(C)O[C@H]43)nc(-c3ccccc3)c2-c2ccccc2)cc1	inactive	37.5 (≈ 69.6 µM)	37.5 (≈ 69.6 µM)	75 (≈ 139 µM)	75 (≈ 139 µM)	inactive	75 (≈ 139 µM)	inactive	75 (≈ 139 µM)	inactive	–
CN[C@@H]1[C@H](O[C@H]2[C@H](O[C@H]3[C@H](O)[C@@H](O)[C@H](N=C(N)N)[C@@H](O)[C@@H]3N=C(N)N)O[C@@H](C)[C@]2(O)C=O)O[C@@H](CO)[C@H](O)[C@H]1O (stereo in doubt) [STREPTOMYCIN]	–	6.25 (≈ 10.7 µM)	1.56 (≈ 2.69 µM)	2.35 (≈ 4.04 µM)	3.12 (≈ 5.37 µM)	–	3.12 (≈ 5.37 µM)	–	1.56 (≈ 2.69 µM)	–	–
CC1(C)OC(c2nc(-c3ccccc3)c(-c3ccccc3)n2-c2ccc(F)cc2)[C@H]([C@@H](O)[C@H]2COC(C)(C)O2)O1 (some centres not stated)	inactive	150 (≈ 275 µM)	150 (≈ 275 µM)	75 (≈ 138 µM)	75 (≈ 138 µM)	inactive	75 (≈ 138 µM)	inactive	150 (≈ 275 µM)	inactive	–
Cc1ccc(-n2c([C@H]3COC(C)(C)O3)nc(-c3ccccc3)c2-c2ccccc2)cc1	inactive	150 (≈ 365 µM)	150 (≈ 365 µM)	75 (≈ 183 µM)	75 (≈ 183 µM)	inactive	150 (≈ 365 µM)	inactive	75 (≈ 183 µM)	inactive	–
CC1(C)OC[C@H](c2nc(-c3ccccc3)c(-c3ccccc3)n2-c2ccc(F)cc2)O1	inactive	75 (≈ 181 µM)	75 (≈ 181 µM)	37.5 (≈ 90.5 µM)	75 (≈ 181 µM)	inactive	37.5 (≈ 90.5 µM)	inactive	75 (≈ 181 µM)	inactive	–
Cc1ccc(-n2c(C3OC(C)(C)O[C@H]3[C@@H](O)[C@H]3COC(C)(C)O3)nc(-c3ccccc3)c2-c2ccccc2)cc1 (some centres not stated)	inactive	75 (≈ 139 µM)	75 (≈ 139 µM)	75 (≈ 139 µM)	75 (≈ 139 µM)	inactive	75 (≈ 139 µM)	inactive	150 (≈ 277 µM)	inactive	–
OC[C@@H](O)[C@@H](O)[C@@H](O)[C@H](O)c1nc(-c2ccccc2)c(-c2ccccc2)n1Cc1ccccc1	inactive	75 (≈ 163 µM)	75 (≈ 163 µM)	75 (≈ 163 µM)	75 (≈ 163 µM)	inactive	75 (≈ 163 µM)	inactive	75 (≈ 163 µM)	inactive	–
CC(=O)N[C@H]1c2nc(CC(=O)O)cn2[C@H](CO)[C@H](O)[C@@H]1O [NAGSTATIN]	–	–	–	–	–	–	–	–	–	–	8.40
CC1(C)OC(c2nc(-c3ccccc3)c(-c3ccccc3)n2Cc2ccccc2)[C@H]([C@@H](O)[C@H]2COC(C)(C)O2)O1 (some centres not stated)	inactive	75 (≈ 139 µM)	75 (≈ 139 µM)	75 (≈ 139 µM)	75 (≈ 139 µM)	inactive	37.5 (≈ 69.4 µM)	inactive	150 (≈ 277 µM)	inactive	–
CC1(C)O[C@H]2O[C@H](c3nc(-c4ccccc4)c(-c4ccccc4)n3Cc3ccccc3)[C@H](O)[C@H]2O1	inactive	150 (≈ 320 µM)	150 (≈ 320 µM)	150 (≈ 320 µM)	75 (≈ 160 µM)	inactive	37.5 (≈ 80 µM)	inactive	150 (≈ 320 µM)	inactive	–
Cc1cccc(-n2c(C3OC(C)(C)O[C@H]3[C@@H](O)[C@H]3COC(C)(C)O3)nc(-c3ccccc3)c2-c2ccccc2)c1 (some centres not stated)	inactive	150 (≈ 277 µM)	150 (≈ 277 µM)	75 (≈ 139 µM)	150 (≈ 277 µM)	inactive	37.5 (≈ 69.4 µM)	inactive	75 (≈ 139 µM)	inactive	–

Source: ChEMBL document CHEMBL1143111, “Synthesis and antimicrobial activity of novel C-linked imidazole glycoconjugates” (Bioorg Med Chem Lett, 2008)
